Measured values: ChEMBL document CHEMBL1156008, “Synthesis of novel isoluminol probes and their use in rapid bacterial assays” (Bioorg Med Chem Lett, 2009)
Active and inactive are the calls of the source. The rule behind the calls is not given here.

Experiments:
Staphylococcus aureus [1] = assay: Binding affinity to Staphylococcus aureus ATCC 25923 membrane surface by fluorescence assay; format: functional, organism-based
Summary of the method: (§1)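 Cell pellets were exposed to peptide-isoluminol probe in pH 6.4 phosphate buffer (0.01 M, 0.1 ionic strength). Probe remaining on cells was then tracked through repeated buffer wash cycles by fluorescence at ex 360/em 430 nm.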

Escherichia coli [2] = assay: Binding affinity to Escherichia coli ATCC 47076 membrane surface measured after second washout with buffer by fluorescence assay; format: functional, organism-based; summary of the method: as §1
Lactococcus lactis [3] = assay: Binding affinity to Lactococcus lactis subsp. lactis C2 ATCC 11454 membrane surface by fluorescence assay; format: functional
Summary of the method: (§2)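 L. lactis C2 grown 18 h at 27 °C in M17 (4% v/v inoculum). 200 µl culture, in triplicate, pelleted (9000g, 2 °C, 10 min); supernatant background subtracted. Pellet resuspended in peptide-isoluminol probe (DMF, diluted in pH 6.4 phosphate buffer, 0.01 M, 0.1 ionic strength) for 10 min at 27 °C. Fluorescence read at ex 360/em 430 nm, then repeated centrifugation/buffer washes; fraction retained calculated.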

Staphylococcus aureus [4] = assay: Binding affinity to Staphylococcus aureus ATCC 25923 membrane surface measured after second washout with buffer by fluorescence assay; format: functional, organism-based; summary of the method: as §1
Salmonella typhimurium [5] = assay: Binding affinity to Salmonella Typhimurium ATCC 14028 membrane surface by fluorescence assay; format: functional, organism-based; settings: Salmonella enterica subsp. enterica serovar Typhimurium; summary of the method: as §1
Lactococcus lactis [6] = assay: Binding affinity to Lactococcus lactis subsp. lactis C2 ATCC 11454 membrane surface measured after second washout with buffer by fluorescence assay; format: functional; summary of the method: as §2
Escherichia coli [7] = assay: Binding affinity to Escherichia coli ATCC 47076 membrane surface by fluorescence assay; format: functional, organism-based; summary of the method: as §1
Salmonella typhimurium [8] = assay: Binding affinity to Salmonella Typhimurium ATCC 14028 membrane surface measured after second washout with buffer by fluorescence assay; format: functional, organism-based; settings: Salmonella enterica subsp. enterica serovar Typhimurium; summary of the method: as §1
Lactococcus lactis [9] = assay: Binding affinity to Lactococcus lactis subsp. lactis C2 ATCC 11454 membrane surface measured after first washout with buffer by fluorescence assay; format: functional; summary of the method: as §2
Salmonella typhimurium [10] = assay: Binding affinity to Salmonella Typhimurium ATCC 14028 membrane surface measured after fourth washout with buffer by fluorescence assay; format: functional, organism-based; settings: Salmonella enterica subsp. enterica serovar Typhimurium; summary of the method: as §1
Escherichia coli [11] = assay: Binding affinity to Escherichia coli ATCC 47076 membrane surface measured after fourth washout with buffer by fluorescence assay; format: functional, organism-based; summary of the method: as §1

| SMILES | Activity (Staphylococcus aureus [1]) [%] | Activity (Escherichia coli [2]) | Activity (Lactococcus lactis [3]) [%] | Activity (Staphylococcus aureus [4]) | Activity (Salmonella typhimurium [5]) [%] | Activity (Lactococcus lactis [6]) | Activity (Escherichia coli [7]) [%] | Activity (Salmonella typhimurium [8]) | Activity (Lactococcus lactis [9]) | Activity (Salmonella typhimurium [10]) | Activity (Escherichia coli [11]) |
| --- | --- | --- | --- | --- | --- | --- | --- | --- | --- | --- | --- |
| CCN(CCCCCCNC(=O)COCC(=O)NC(CCC(=O)O)C(=O)NC(CCC(=O)O)C(=O)O)c1ccc2c(=O)[nH][nH]c(=O)c2c1 (centres undefined) | 15 | Active | 15 | Active | 15 | Active | 15 | Active | Active | – | – |
| CCN(CCCCCCNC(=O)COCC(=O)N[C@@H](CCCCN)C(=O)N[C@@H](CCCCN)C(=O)N[C@@H](CCCCN)C(=O)O)c1ccc2c(=O)[nH][nH]c(=O)c2c1 | – | – | 34 | – | – | 10% | – | – | 23% | Active | Active |
